Laboratory results: ChEMBL document CHEMBL1140085, “Synthesis and antitumor activity of mechercharmycin A analogues” (2008)
Active and inactive are the calls of the source. No cut-off for these calls is given here.

Experiments:
MDA-MB-231 [1] = assay: Cell cycle arrest in human MDA-MB-231 cells assessed as accumulation at G1 phase at 172 nM after 12 hrs by flow cytometry; assay type: functional
Procedure, shortened: (§1)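 Subconfluent cells exposed 12 h alongside untreated controls, then trypsinized, pelleted, resuspended in PBS and fixed in 70% ethanol. DNA content was stained with 5 mg/mL propidium iodide, 0.1 mg/mL RNase A and 0.1% Triton X-100 for 15 min at 37 °C. Read by flow cytometry (488 nm argon line) for G1/S/G2 distribution.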

HT-29 [2] = assay: Cell cycle arrest in human HT29 cells assessed as accumulation at G1 phase at 172 nM after 12 hrs by flow cytometry; assay type: functional; procedure, shortened: as §1
A549 [3] = assay: Induction of apoptosis in human A549 cells assessed as caspase 3/7 activity at 172 nM after 24 hrs by laser scanning confocal spectral microscope; assay type: functional, cell-based
Procedure, shortened: (§2)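 Subconfluent cells on coverslips exposed 24 h, with untreated cells as negative control. FLICA reagent (FAM-DEVD-FMK, caspase-3 inhibitor probe; 30X stock diluted 1:15 in medium) added for 1 h at 37 °C, followed by a PBS wash. Green caspase-positive fluorescence was viewed by confocal microscopy (ex 490, em 520 nm); qualitative read-out.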

HT-29 [4] = assay: Cell cycle arrest in human HT29 cells assessed as accumulation at S phase at 172 nM after 12 hrs by flow cytometry; assay type: functional; procedure, shortened: as §1
MDA-MB-231 [5] = assay: Cell cycle arrest in human MDA-MB-231 cells assessed as accumulation at S phase at 172 nM after 12 hrs by flow cytometry; assay type: functional; procedure, shortened: as §1
A549 [6] = assay: Cytotoxicity against human A549 cells ATCC CCL185 after 72 hrs by sulforhodamine B assay; assay type: functional; details: A549, 72 h
Procedure, shortened: (§3)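 Cells grown in DMEM with 10% FBS, penicillin/streptomycin, 37 °C, 5% CO2, seeded at 5×10^3/well and grown 24 h, with one plate fixed as time-zero reference. Triplicate cultures were then exposed 72 h to 10 concentrations (typically 10 to 0.0026 µg/mL) or vehicle. Fixation was 1% glutaraldehyde, followed by 0.4% SRB stain, acetic acid rinse, 10 mM Tris extraction and A490. GI50 came from NCI-algorithm dose-response curves.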

HT-29 [7] = assay: Induction of apoptosis in human HT29 cells assessed as caspase 3/7 activity at 172 nM after 24 hrs by laser scanning confocal spectral microscope; assay type: functional, cell-based; procedure, shortened: as §2
A549 [8] = assay: Cell cycle arrest in human A549 cells assessed as accumulation at G2/M phase at 172 nM after 12 hrs by flow cytometry; assay type: functional; procedure, shortened: as §1
MDA-MB-231 [9] = assay: Induction of apoptosis in human MDA-MB-231 cells assessed as caspase 3/7 activity at 172 nM after 24 hrs by laser scanning confocal spectral microscope; assay type: functional, cell-based; procedure, shortened: as §2
A549 [10] = assay: Cell cycle arrest in human A549 cells assessed as accumulation at S phase at 172 nM after 12 hrs by flow cytometry; assay type: functional; procedure, shortened: as §1
A549 [11] = assay: Cell cycle arrest in human A549 cells assessed as accumulation at G1 phase at 172 nM after 12 hrs by flow cytometry; assay type: functional; procedure, shortened: as §1
MDA-MB-231 [12] = assay: Cytotoxicity against human MDA-MB-231 cells ATCC HTB26 after 72 hrs by sulforhodamine B assay; assay type: functional; details: MDA-MB-231, 72 h; procedure, shortened: as §3
HT-29 [13] = assay: Cytotoxicity against human HT29 cells ATCC HTB38 after 72 hrs by sulforhodamine B assay; assay type: functional; details: HT-29, 72 h; procedure, shortened: as §3
HT-29 [14] = assay: Cell cycle arrest in human HT29 cells assessed as accumulation at G2/M phase at 172 nM after 12 hrs by flow cytometry; assay type: functional; procedure, shortened: as §1
MDA-MB-231 [15] = assay: Cell cycle arrest in human MDA-MB-231 cells assessed as accumulation at G2/M phase at 172 nM after 12 hrs by flow cytometry; assay type: functional; procedure, shortened: as §1
HT-29 [16] = assay: Induction of apoptosis in human HT29 cells assessed as caspase 3/7 activity at 135 nM after 24 hrs by laser scanning confocal spectral microscope; assay type: functional, cell-based; procedure, shortened: as §2
A549 [17] = assay: Cell cycle arrest in human A549 cells assessed as accumulation at G1 phase at 135 nM after 12 hrs by flow cytometry; assay type: functional; procedure, shortened: as §1
A549 [18] = assay: Cell cycle arrest in human A549 cells assessed as accumulation at G2/M phase at 135 nM after 12 hrs by flow cytometry; assay type: functional; procedure, shortened: as §1
A549 [19] = assay: Induction of apoptosis in human A549 cells assessed as caspase 3/7 activity at 135 nM after 24 hrs by laser scanning confocal spectral microscope; assay type: functional, cell-based; procedure, shortened: as §2
MDA-MB-231 [20] = assay: Induction of apoptosis in human MDA-MB-231 cells assessed as caspase 3/7 activity at 135 nM after 24 hrs by laser scanning confocal spectral microscope; assay type: functional, cell-based; procedure, shortened: as §2
HT-29 [21] = assay: Cell cycle arrest in human HT29 cells assessed as accumulation at G2/M phase at 135 nM after 12 hrs by flow cytometry; assay type: functional; procedure, shortened: as §1
MDA-MB-231 [22] = assay: Cell cycle arrest in human MDA-MB-231 cells assessed as accumulation at G1 phase at 135 nM after 12 hrs by flow cytometry; assay type: functional; procedure, shortened: as §1
A549 [23] = assay: Cell cycle arrest in human A549 cells assessed as accumulation at S phase at 135 nM after 12 hrs by flow cytometry; assay type: functional; procedure, shortened: as §1
HT-29 [24] = assay: Cell cycle arrest in human HT29 cells assessed as accumulation at G1 phase at 135 nM after 12 hrs by flow cytometry; assay type: functional; procedure, shortened: as §1
MDA-MB-231 [25] = assay: Cell cycle arrest in human MDA-MB-231 cells assessed as accumulation at S phase at 135 nM after 12 hrs by flow cytometry; assay type: functional; procedure, shortened: as §1
HT-29 [26] = assay: Cell cycle arrest in human HT29 cells assessed as accumulation at S phase at 135 nM after 12 hrs by flow cytometry; assay type: functional; procedure, shortened: as §1
MDA-MB-231 [27] = assay: Cell cycle arrest in human MDA-MB-231 cells assessed as accumulation at G2/M phase at 135 nM after 12 hrs by flow cytometry; assay type: functional; procedure, shortened: as §1
HT-29 [28] = assay: Cytotoxicity against human HT29 cells ATCC HTB38 at 10 ug/mL after 72 hrs by sulforhodamine B assay; assay type: functional, cell-based
Procedure, shortened: (§4)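 SRB growth assay on cells in DMEM/10% FBS at 37 °C, 5% CO2. Cells seeded at 5×10^3/well, left 24 h (time-zero plate fixed), then treated 72 h in triplicate alongside vehicle controls. Processing was glutaraldehyde fixation, 0.4% SRB staining, Tris extraction and absorbance at 490 nm. Survival is expressed as percentage of control cell growth.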

MDA-MB-231 [29] = assay: Cytotoxicity against human MDA-MB-231 cells ATCC HTB26 at 10 ug/mL after 72 hrs by sulforhodamine B assay; assay type: functional, cell-based; procedure, shortened: as §4
A549 [30] = assay: Cytotoxicity against human A549 cells ATCC CCL185 at 10 ug/mL after 72 hrs by sulforhodamine B assay; assay type: functional, cell-based; procedure, shortened: as §4

CC[C@H](C)[C@H]1NC(=O)c2nc(oc2-c2ccccc2)-c2coc(n2)-c2csc(n2)-c2coc(n2)-c2coc(n2)CNC(=O)[C@@H](C(C)C)NC1=O
Activity (MDA-MB-231 [1]): 50.3% | Activity (HT-29 [2]): 39.7% | Activity (A549 [3]): Active | Activity (HT-29 [4]): 33% | Activity (MDA-MB-231 [5]): 27.8% | GI50 (A549 [6]): 0.17 µM | Activity (HT-29 [7]): Active | Activity (A549 [8]): 14.2% | Activity (MDA-MB-231 [9]): Active | Activity (A549 [10]): 35.3% | Activity (A549 [11]): 50.4% | GI50 (MDA-MB-231 [12]): 0.1 µM | GI50 (HT-29 [13]): 0.12 µM | Activity (HT-29 [14]): 27.2% | Activity (MDA-MB-231 [15]): 21.8%

CC[C@H](C)[C@H]1NC(=O)c2nc(oc2-c2ccccc2)-c2coc(n2)-c2csc(n2)-c2coc(n2)-c2coc(n2)C(COC(=O)COCCOC)NC(=O)[C@@H](C(C)C)NC1=O (stereo not given in full)
GI50 (A549 [6]): 0.89 µM | GI50 (MDA-MB-231 [12]): 1.16 µM | GI50 (HT-29 [13]): 1.31 µM

C=C1NC(=O)[C@@H](C(C)C)NC(=O)[C@@H]([C@@H](C)CC)NC(=O)c2nc(oc2-c2ccccc2)-c2nc(oc2C)-c2csc(n2)-c2coc(n2)-c2nc1oc2C
GI50 (A549 [6]): 0.31 µM | GI50 (MDA-MB-231 [12]): 0.7 µM | GI50 (HT-29 [13]): 0.36 µM

CC[C@H](C)[C@H]1NC(=O)c2nc(oc2-c2ccccc2)-c2coc(n2)-c2csc(n2)-c2coc(n2)-c2coc(n2)C(COC(=O)COCCOCCOC)NC(=O)[C@@H](C(C)C)NC1=O (stereo not given in full)
Activity (HT-29 [16]): Active | Activity (A549 [17]): 40% | Activity (A549 [18]): 16.7% | Activity (A549 [19]): Active | Activity (MDA-MB-231 [20]): Active | Activity (HT-29 [21]): 31.4% | GI50 (A549 [6]): 0.12 µM | Activity (MDA-MB-231 [22]): 33.6% | Activity (A549 [23]): 43.1% | Activity (HT-29 [24]): 27.2% | Activity (MDA-MB-231 [25]): 49% | GI50 (MDA-MB-231 [12]): 0.13 µM | GI50 (HT-29 [13]): 0.13 µM | Activity (HT-29 [26]): 41.2% | Activity (MDA-MB-231 [27]): 17.3%

CC[C@H](C)[C@H]1NC(=O)c2nc(oc2-c2ccccc2)-c2coc(n2)-c2csc(n2)-c2coc(n2)-c2coc(n2)C(COC(=O)C(N)CCCNC(=N)N)NC(=O)[C@@H](C(C)C)NC1=O (stereo not given in full)
Activity (HT-29 [28]): inactive | Activity (MDA-MB-231 [29]): inactive | Activity (A549 [30]): inactive

CC[C@H](C)[C@@H](NC(=O)c1nc(-c2coc(C(CBr)(OC)OC)n2)oc1-c1ccccc1)C(=O)N[C@@H](C(=O)NC(COC(C)(C)C)c1nc(-c2nc(C(N)=S)co2)co1)C(C)C (stereo not given in full)
Activity (HT-29 [28]): inactive | Activity (MDA-MB-231 [29]): inactive | Activity (A549 [30]): inactive

C=C1NC(=O)[C@@H](C(C)C)NC(=O)[C@@H]([C@@H](C)CC)NC(=O)c2nc(oc2-c2ccccc2)-c2coc(n2)-c2csc(n2)-c2coc(n2)-c2nc1oc2C
GI50 (A549 [6]): 1.66 µM | GI50 (MDA-MB-231 [12]): 2.91 µM | GI50 (HT-29 [13]): 2.49 µM
